Test results from PMC5766731 (Clinical Pharmacokinetics, 2017).
Read-outs that look alike come from different tables or passages of the source.

Legend:
[1] = Part I urinary recovery of ZYAN1; format: in vivo, human; details: for Amount recovered [mean ± SD] / Percentage recovered [mean ± SD]: urine, part I
In short: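 Urine collected pre-dose and over 0–12, 12–24, 24–36 and 36–48 h: after the single dose (10–300 mg, part I) or after each alternate-day dose on Days 1, 3 and 5 (part II). Total volume recorded; 5 mL aliquots stored at –80 ± 10 °C. Acetonitrile precipitation and LC-MS/MS with analog internal standard, urine calibration 2–5000 ng/mL, LLOQ 2 ng/mL. Amount and percentage of dose recovered calculated.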

[2] = dogs, cited from earlier work
[3] = test system: serum erythropoietin (EPO), hemoglobin, hematocrit, reticulocyte count; experiment: Part I pharmacodynamics; format: in vivo, human; details: for mean serum EPO C max: placebo 9.6 mIU/L
In short: (§1)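 Serum EPO, hemoglobin, hematocrit and reticulocyte count were measured in blood taken before and after oral dosing. Regimens: part I single fasted doses 10–300 mg vs placebo; part II 100–300 mg on Days 1, 3, 5 vs placebo; part III single 150 mg, fasted vs fed, men and women. EPO expressed baseline-corrected. Post-dose vs baseline compared by paired two-sided t test, α = 0.05.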

[4] = test system: serum erythropoietin (EPO), hemoglobin, hematocrit, reticulocyte count; experiment: Part III pharmacodynamics; format: in vivo, human; details: single 150 mg
In short: as §1

[5] = test system: serum erythropoietin (EPO), hemoglobin, hematocrit, reticulocyte count; experiment: Part II pharmacodynamics; format: in vivo, human; details: for serum EPO C max: placebo 11.0 mIU/L
In short: as §1

[6] = rats, oral route; cited from earlier work
[7] = Part II multiple ascending-dose pharmacokinetics; format: in vivo, human; details: for t max / AUCt / AUC∞ / Accumulation Index / C max / CL / V z/F_obs / t ½ / λz: part II, N 6; for t max: mean (range) per footnote; for AUCt / AUC∞ / Accumulation Index / C max / CL / V z/F_obs / t ½ / λz: mean ± SD
In short: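 Four panels of eight (six drug, two placebo) were dosed orally, fasted, with 100, 150, 200 or 300 mg on Days 1, 3 and 5. Blood was taken pre-dose and at 0.5–36 h after the Day 1 and Day 5 doses, pre-dose and 12, 24 and 36 h after Day 3, and 48 and 72 h after Day 5. Diluted-blood LC-MS/MS (LLOQ 2 ng/mL). Accumulation index was derived.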

[8] = after oral dosing across the species tested; cited from earlier work
[9] = rats, 1-month toxicity study; cited from earlier work
[10] = 100 mg oral on Days 1, 3, 5, Day 1
[11] = 100 mg oral on Days 1, 3, 5, Day 5
[12] = 150 mg oral on Days 1, 3, 5, Day 1
[13] = 150 mg oral on Days 1, 3, 5, Day 5
[14] = 200 mg oral on Days 1, 3, 5, Day 1
[15] = 200 mg oral on Days 1, 3, 5, Day 5
[16] = 300 mg oral on Days 1, 3, 5, Day 1
[17] = 300 mg oral on Days 1, 3, 5, Day 5

SMILES: O=C(O)CNC(=O)c1c(O)c2ccccc2n(OCC2CC2)c1=O [ZYAN1]
- urinary excretion of intact ZYAN1, average ([1]; healthy subjects): 36%
- Amount recovered [mean ± SD] ([1]; single oral dose 10 mg): 3.63 ± 1.02 mg
- Percentage recovered [mean ± SD] ([1]; single oral dose 10 mg): 36.270 ± 10.245%
- Amount recovered [mean ± SD] ([1]; single oral dose 25 mg): 9.45 ± 1.76 mg
- Percentage recovered [mean ± SD] ([1]; single oral dose 25 mg): 37.798 ± 7.059%
- Amount recovered [mean ± SD] ([1]; single oral dose 50 mg): 18.99 ± 3.36 mg
- Percentage recovered [mean ± SD] ([1]; single oral dose 50 mg): 37.995 ± 6.718%
- Amount recovered [mean ± SD] ([1]; single oral dose 100 mg): 41.13 ± 12.06 mg
- Percentage recovered [mean ± SD] ([1]; single oral dose 100 mg): 41.130 ± 12.064%
- Amount recovered [mean ± SD] ([1]; single oral dose 150 mg): 56.23 ± 17.26 mg
- Percentage recovered [mean ± SD] ([1]; single oral dose 150 mg): 37.485 ± 11.508%
- Amount recovered [mean ± SD] ([1]; single oral dose 200 mg): 62.83 ± 18.11 mg
- Percentage recovered [mean ± SD] ([1]; single oral dose 200 mg): 31.417 ± 9.056%
- Amount recovered [mean ± SD] ([1]; single oral dose 300 mg): 82.66 ± 39.25 mg
- Percentage recovered [mean ± SD] ([1]; single oral dose 300 mg): 27.555 ± 13.083%
- maximum tolerated dose (MTD) ([2]; 1-month toxicity study): 15 mg/kg
- no observed adverse effect level (NOAEL) ([2]; 28-day toxicity study): 5 mg/kg
- EPO response vs placebo ([3]; doses up to 150 mg): not markedly different from placebo
- mean serum EPO C max ([3]; single dose 10 mg): 6.6 mIU/L
- mean serum EPO C max ([3]; single dose 300 mg): 79.9 mIU/L
- initiation of EPO rise after ZYAN1 administration ([3]; single dose, as early as): 6 h
- hemoglobin increase observed in most of the subjects ([3]; single dose, more consistent from 100 mg and above): > 0.5 gm%
- mean serum EPO concentrations, fasted vs fed [4]: no apparent difference
- mean serum EPO concentrations, male vs female subjects ([4]; fasted or fed): no apparent difference
- lag in time to EPO C max from pharmacokinetic t max ([5]; multiple dosing, similar to single dosing): 6 to 8 h
- serum EPO C max ([5]; part II, 100 mg on Days 1, 3, 5): 14.4 mIU/L
- serum EPO C max ([5]; part II, 300 mg on Days 1, 3, 5): 60.5 mIU/L
- hemoglobin increase on any timepoint, seen in more subjects than placebo ([5]; part II, higher threshold): > 1.0 gm%
- tolerated dose, single-dose study [6]: up to 800 mg/kg
- median t max, range ([7]; 100, 150, 200, 300 mg, first or fifth day of dosing): 1.5 to 3.0 h
- accumulation of the drug ([7]; after first and third dose of 100, 150, 200, 300 mg, alternate-day dosing): no accumulation of the drug was observed
- mean terminal t ½ ([7]; in vivo): approximately 10 h
- t max [7, 10]: 2.00 (1.00–3.00) h
- AUCt [7, 10]: 36,885.130 ± 11,488.927 h·ng/mL
- AUC∞ [7, 10]: 38,817.512 ± 13,184.682 h·ng/mL
- Accumulation Index [7, 10]: 1.027 ± 0.018
- C max [7, 10]: 6549.000 ± 1567.979 ng/mL
- CL [7, 10]: 2834.521 ± 775.188 mL/h
- V z/F_obs [7, 10]: 34,916.562 ± 8463.050 mL
- t ½ [7, 10]: 8.811 ± 1.869 h
- λz [7, 10]: 0.082 ± 0.020 h⁻¹
- t max [7, 11]: 2.00 (1.50–2.50) h
- AUCt [7, 11]: 39,690.467 ± 11,051.227 h·ng/mL
- AUC∞ [7, 11]: 40,102.984 ± 11,276.275 h·ng/mL
- Accumulation Index [7, 11]: 1.106 ± 0.128
- C max [7, 11]: 6566.667 ± 1525.703 ng/mL
- CL [7, 11]: 2744.020 ± 798.472 mL/h
- V z/F_obs [7, 11]: 47,571.130 ± 18,996.205 mL
- t ½ [7, 11]: 12.968 ± 6.654 h
- λz [7, 11]: 0.065 ± 0.029 h⁻¹
- t max [7, 12]: 1.50 (1.00–3.50) h
- AUCt [7, 12]: 59,780.215 ± 8539.865 h·ng/mL
- AUC∞ [7, 12]: 62,811.249 ± 10,222.543 h·ng/mL
- Accumulation Index [7, 12]: 1.025 ± 0.026
- C max [7, 12]: 8185.667 ± 1215.600 ng/mL
- CL [7, 12]: 2487.695 ± 399.669 mL/h
- V z/F_obs [7, 12]: 29,315.063 ± 6213.656 mL
- t ½ [7, 12]: 8.390 ± 2.431 h
- λz [7, 12]: 0.088 ± 0.025 h⁻¹
- t max [7, 13]: 1.75 (0.50–3.00) h
- AUCt [7, 13]: 65,307.036 ± 9629.912 h·ng/mL
- AUC∞ [7, 13]: 65,706.064 ± 9748.640 h·ng/mL
- Accumulation Index [7, 13]: 1.043 ± 0.026
- C max [7, 13]: 8657.000 ± 1190.575 ng/mL
- CL [7, 13]: 2398.514 ± 378.402 mL/h
- V z/F_obs [7, 13]: 34,943.264 ± 6986.821 mL
- t ½ [7, 13]: 10.205 ± 2.013 h
- λz [7, 13]: 0.070 ± 0.015 h⁻¹
- t max [7, 14]: 2.00 (1.50–3.50) h
- AUCt [7, 14]: 85,040.673 ± 12,019.503 h·ng/mL
- AUC∞ [7, 14]: 88,180.063 ± 13,633.711 h·ng/mL
- Accumulation Index [7, 14]: 1.017 ± 0.019
- C max [7, 14]: 13,203.333 ± 2762.033 ng/mL
- CL [7, 14]: 2344.752 ± 361.388 mL/h
- V z/F_obs [7, 14]: 25,167.492 ± 5973.588 mL
- t ½ [7, 14]: 7.573 ± 2.103 h
- λz [7, 14]: 0.097 ± 0.024 h⁻¹
- t max [7, 15]: 1.75 (0.50–2.50) h
- AUCt [7, 15]: 77,994.986 ± 21,218.895 h·ng/mL
- AUC∞ [7, 15]: 78,368.940 ± 21,616.249 h·ng/mL
- Accumulation Index [7, 15]: 1.033 ± 0.018
- C max [7, 15]: 12,388.333 ± 1607.376 ng/mL
- CL [7, 15]: 2758.333 ± 677.108 mL/h
- V z/F_obs [7, 15]: 36,889.057 ± 5339.335 mL
- t ½ [7, 15]: 9.534 ± 1.467 h
- λz [7, 15]: 0.074 ± 0.012 h⁻¹
- t max [7, 16]: 3.00 (1.50–3.500) h
- AUCt [7, 16]: 118,269.238 ± 28,910.037 h·ng/mL
- AUC∞ [7, 16]: 123,020.455 ± 32,873.290 h·ng/mL
- Accumulation Index [7, 16]: 1.017 ± 0.011
- C max [7, 16]: 19,286.667 ± 4086.434 ng/mL
- CL [7, 16]: 2608.681 ± 641.704 mL/h
- V z/F_obs [7, 16]: 29,476.605 ± 6045.099 mL
- t ½ [7, 16]: 7.968 ± 1.106 h
- λz [7, 16]: 0.088 ± 0.011 h⁻¹
- t max [7, 17]: 1.75 (1.00–2.00) h
- AUCt [7, 17]: 105,472.355 ± 19,487.237 h·ng/mL
- AUC∞ [7, 17]: 105,772.678 ± 19,542.028 h·ng/mL
- Accumulation Index [7, 17]: 1.033 ± 0.022
- C max [7, 17]: 16,450.000 ± 3422.484 ng/mL
- CL [7, 17]: 2992.073 ± 697.789 mL/h
- V z/F_obs [7, 17]: 41,797.611 ± 17,743.925 mL
- t ½ [7, 17]: 9.445 ± 1.819 h
- λz [7, 17]: 0.076 ± 0.015 h⁻¹
- oral absorption and bioavailability [8]: well-absorbed and highly bioavailable
- maximum tolerated dose (MTD) [9]: 60 mg/kg
